From PubChem BioAssay
hK5 inh = human KLK5 protease inhibitors, primary screen, biochemical, 1536-well | recombinant hK5, fluorogenic AMC substrate cleavage | inhibition, % at 5 µM | actives 0.59% (n = 210,000);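 active means inhibition of 40% or more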;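 further: 0% = enzyme controls without compound and 100% = no-enzyme blanks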
Calpain2 inh = inhibitors of pig calpain II, primary screen, biochemical, fluorogenic peptide substrate, 1536-well | purified calpain II, 30 min | inhibition, % at 16 µM | actives 0.37% (n = 220,000);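 active means inhibition above about 50%, limit read from the data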
FXIIa inh = human FXIIa protease inhibitors, primary screen, biochemical, 1536-well. actives 0.3% (n = 220,000). inhibition, % at 5 µM. purified FXIIa, Boc-QGR-AMC fluorogenic substrate, 2 h. Coagulation factor XII (Homo sapiens), P00748. AID 800, 2007; in the data active means inhibition above about 40%;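 further: 0% = enzyme with no compound and 100% = blank without enzyme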
FXIa inh = human FXIa protease inhibitors, primary screen, biochemical, 1536-well; inhibition, % at 5 µM; purified FXIa, Boc-Glu-Ala-Arg-AMC fluorogenic substrate; actives 0.14% (n = 220,000); Coagulation factor XI (Homo sapiens), P03951;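 active means inhibition of at least 40%; inactive means inhibition below 40%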;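 further: fluorescence of freed AMC excited at 355 nm; 0% = enzyme without compound and 100% = no enzyme blank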
Furin inh = human furin inhibitors, primary screen, biochemical, fluorescence intensity; P09958; purified furin, fluorogenic substrate cleavage; inhibition, % at 20 µM or 30 µM; actives 0.061% (n = 220,000); AID 463115, 2010; in the data active means inhibition above about 25%
thrombin 1536 = human alpha-thrombin inhibitors, primary screen, counter-screen for coagulation protease inhibitor project, biochemical, 1536-well, fluorogenic AMC substrate; Boc-VPR-AMC fluorogenic substrate cleavage; AID 1046, 2008; inhibition, % at 5 µM; Prothrombin (Homo sapiens), P00734; actives 0.26% (n = 220,000);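 active means inhibition at or above 40%; inactive means inhibition below 40%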;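 further: 0% = enzyme with no compound and 100% = wells without enzyme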
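System – human alpha-thrombin · Medium – pH 7.5 Tris (50 mM) with NaCl 150 mM, Tween 20 0.05% · Compound – single-point dosing at 5 µM, 0.2% DMSO · Incubation – enzyme reaction carried out at room temperature · Technique – fluorescence of released AMC, ex 355 nm, em 460 nm · Read-out basis – % inhibition of thrombin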
Starred values were filed as active, the others as inactive; nt = no result given. Shown are actives, neighbours in structure and some others; about 1.4% of the full set was active somewhere.

SMILES	hK5 inh	Calpain2 inh	FXIIa inh	FXIa inh	Furin inh	thrombin 1536
CCOC(=O)c1ccc(N=C(c2ccccc2)c2c(O)n(C)c(=O)n(C)c2=O)cc1	43*	-1	-1	-13	-4	-8
COC(=O)C(O)(c1c[nH]c2ccccc12)C(F)(F)F (stereo not given)	-15	-11	22	5	-19	1
COC(=O)C(O)(c1c(C)[nH]n(-c2ccccc2)c1=O)C(F)(F)F (stereo not given)	99*	8	23	11	-20	13
Cc1cc(NC(=O)CCl)on1	-12	-17	4	-2	-25	6
O=C(c1cccnc1)C1CCCN(Cc2nc(-c3cnccn3)no2)C1 (stereo not given)	26	4	41*	37	-7	30
O=C1C2CCN(CC2)C1Cc1ccc(OCc2ccccc2)cc1 (stereo not given)	-15	12	-4	-1	-17	3
COC(=O)c1ccc(N=C(c2ccccc2)c2c(O)n(C)c(=O)n(C)c2=O)cc1	-5	-6	0	-3	-3	-10
CSc1nc(N2CCN(C)CC2)c2ccccc2n1	nt	-28	7	-2	-21	-5
